Experimental findings from article PMC6959537 (Bioorganic & medicinal chemistry, 2015) are described below.

The target in one data set is human TRPV1 (Homo sapiens, UniProt Q8NER1). The data set is described as follows: hTRPV1 antagonism, inhibition of activation by capsaicin. The class given is cell-based.
A further data set has as its system body temperature. The data set is described as follows: Body temperature study. The following applies: at the given doses, oral. The class given is in vivo, mouse.
Data set [1] has as its system capsaicin-induced hypothermia. The data set is described as follows: Inhibition of capsaicin-induced hypothermia after oral administration. More on the design: species or system mouse. The conditions noted are these: in vivo.
Data set [2] deals with CCI-induced cold allodynia. The data set is described as follows: CCI-induced cold allodynia. It counts as in vivo. The following applies: mouse, Bennett model, oral, 10 mg/kg. Put shortly: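 Mice with chronic constriction injury (Bennett model) received test compound orally. Cold allodynia was then scored and expressed as % maximal possible effect. Groups were n = 10, reported as mean ± SEM, and compared with vehicle (p < 0.05).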

Setting [3] is: capsaicin 100 nM, FLIPR, hTRPV1 expressed in CHO cells.

“Also recorded” adds a separate entry of the source. Like-named read-outs stand apart in the source and are kept apart here.

Chain of human TRPV1 (Q8NER1 whole entry): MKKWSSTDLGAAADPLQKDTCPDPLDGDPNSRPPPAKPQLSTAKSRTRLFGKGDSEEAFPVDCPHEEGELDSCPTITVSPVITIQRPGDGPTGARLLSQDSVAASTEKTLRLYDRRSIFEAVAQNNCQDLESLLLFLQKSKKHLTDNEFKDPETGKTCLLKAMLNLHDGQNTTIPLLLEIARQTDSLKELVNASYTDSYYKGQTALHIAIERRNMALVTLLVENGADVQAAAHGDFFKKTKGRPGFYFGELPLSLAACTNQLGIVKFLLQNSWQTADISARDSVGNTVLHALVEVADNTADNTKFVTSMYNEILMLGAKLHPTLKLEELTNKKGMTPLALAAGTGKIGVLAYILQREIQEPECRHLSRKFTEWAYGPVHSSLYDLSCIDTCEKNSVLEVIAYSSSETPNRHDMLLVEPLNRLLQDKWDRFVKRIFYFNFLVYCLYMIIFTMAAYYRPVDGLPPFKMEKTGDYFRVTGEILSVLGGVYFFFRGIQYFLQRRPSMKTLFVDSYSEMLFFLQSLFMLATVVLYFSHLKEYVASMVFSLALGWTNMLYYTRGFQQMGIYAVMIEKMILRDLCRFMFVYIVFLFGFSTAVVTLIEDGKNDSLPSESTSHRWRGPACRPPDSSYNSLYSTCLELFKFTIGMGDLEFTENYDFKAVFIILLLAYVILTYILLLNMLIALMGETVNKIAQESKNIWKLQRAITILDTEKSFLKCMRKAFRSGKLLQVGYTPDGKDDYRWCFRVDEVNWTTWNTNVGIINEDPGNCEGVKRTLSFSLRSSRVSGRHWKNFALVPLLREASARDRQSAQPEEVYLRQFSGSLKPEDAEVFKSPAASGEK

What is called Ki is the equilibrium dissociation constant of an inhibitor or competing ligand from its target. For the compound “2-(2-Fluoro-4-(methylsulfonamido)phenyl)-N-(2-(4-(4-fluorobenzyl)piperidin-1-yl)-4-(trifluoromethyl)benzyl)propanamide [Compound 20]”, at human TRPV1 (read-out: Ki (CAP), capsaicin 100 nM, FLIPR, hTRPV1 expressed in CHO cells), the Ki came to 0.4 nM.

On to “2-(3-Fluoro-4-(methylsulfonamido)phenyl)-N-(2-cyclopentylthio-4-(trifluoromethyl)-benzyl)propanamide [Compound 49]”, for which the “hTRPV1 antagonism in words” value at human TRPV1 (setting [3]) was “moderate antagonism”.

Consider `CC(C(=O)NCc1ccc(C(F)(F)F)cc1N1CCOCC1)c1ccc(NS(C)(=O)=O)c(F)c1` (centres unmarked) [Compound 27, 2-(3-Fluoro-4-methanesulfonylamino-phenyl)-N-(2-morpholin-4-yl-4-trifluoromethyl-benzyl)-propionamide], for which the “fold less potent than the corresponding piperidine surrogate (10)” value on human TRPV1 (capsaicin antagonism, versus compound 10) is recorded as “ca. 4 fold”.

On human TRPV1, `CCCCCCOc1cc(C(F)(F)F)ccc1CNC(=O)C(C)c1ccc(NS(C)(=O)=O)c(F)c1` (centres unmarked) [Compound 31, 2-(3-Fluoro-4-(methylsulfonamido)phenyl)-N-(2-(hexyloxy)-4(trifluoromethyl)benzyl)propanamide] showed a Ki of 0.7 to 0.8 nM.

For `CC(C(=O)NCc1ccc(C(F)(F)F)cc1SCCCO)c1ccc(NS(C)(=O)=O)c(F)c1` (centres unmarked) [Compound 42, 2-(3-Fluoro-4-(methylsulfonamido)phenyl)-N-(2-((3-hydroxypropyl)thio)-4-(trifluoro-methyl)benzyl)propanamide], the “hTRPV1 antagonism in words” value at human TRPV1 (setting [3]) is on record as “loss of activity”.

As to `CC(C(=O)NCc1ccc(C(F)(F)F)cc1SC1CCCC1)c1ccc(NS(C)(=O)=O)c(F)c1` (centres unmarked) [Compound 43, 2-(3-Fluoro-4-(methylsulfonamido)phenyl)-N-(2-cyclopentylthio-4-(trifluoromethyl)-benzyl)propanamide], the “Hyperthermia / body temperature effect of compound alone” value in the data set with body temperature is “without hyperthermia; also recorded: did not show any hyperthermia; also recorded: thermoneutral”. Further, the “Effect on capsaicin-induced hypothermia in words” value in data set [1] is reported as “blocked capsaicin-induced hypothermia”.

For the compound `C[C@H](C(=O)NCc1ccc(C(F)(F)F)cc1SC1CCCCC1)c1ccc(NS(C)(=O)=O)c(F)c1` [Compound 44S], the “Hyperthermia / body temperature effect of compound alone” value in the data set with body temperature is on record as “without hyperthermia; also recorded: did not show any hyperthermia; also recorded: thermoneutral”. The “Effect on capsaicin-induced hypothermia in words” value in data set [1] was “blocked capsaicin-induced hypothermia”. In data set [2], the “max antiallodynic efficacy in cold allodynia, MPE” value is 57 % MPE.

`CC(C(=O)NCc1ccc(C(F)(F)F)cc1F)c1ccc(NS(C)(=O)=O)c(F)c1` (centres unmarked) [Compound 50, 2-(3-Fluoro-4-methanesulfonylamino-phenyl)-N-(2-fluoro-4-trlfluoromethyl-benzyl)-propioamide]: the “hTRPV1 antagonism in words” value on human TRPV1 (setting [3]) is recorded as “weak antagonists”.

Take `CC(C(=O)NCc1ccc(C(F)(F)F)cc1Cl)c1ccc(NS(C)(=O)=O)c(F)c1` (centres unmarked) [Compound 51, 2-(3-Fluoro-4-methanesulfonylamino-phenyl)-N-(2-chloro-4-trifluoromethyl-benzyl)-propionamide]: the “hTRPV1 antagonism in words” value at human TRPV1 (setting [3]) is “good antagonism”.

For the compound `CC(C(=O)NCc1ccc(C(F)(F)F)cc1[N+](=O)[O-])c1ccc(NS(C)(=O)=O)c(F)c1` (centres unmarked) [Compound 52, 2-(3-Fluoro-4-methanesulfonylamino-phenyl)-N-(2-nitro-4-trifluoromethyl-benzyl)-propionamide], the “hTRPV1 antagonism in words” value at human TRPV1 (setting [3]) is listed as “weak antagonists”.

In the case of `CC(C(=O)NCc1ccc(C(F)(F)F)cc1-c1cccnc1)c1ccc(NS(C)(=O)=O)c(F)c1` (centres unmarked) [Compound 62, 2-(3-Fluoro-4-methanesulfonylamino-phenyl)-N-(2-pyridin-3-yl-4-trifluoromethylbe-nzyl)-propionamide], the “hTRPV1 antagonism in words” value on human TRPV1 (setting [3]) is given as “weak antagonist”.
